# Test results as given in the RNAGym collection of RNA variant scans (doi:10.1126/science.aae0568).
# This sample holds only a part of the variants without activity.
# B1: tRNA (parent)
# chain: GUUCCGUUGGCGUAAUGGUAACGCGUCUCCCUCCUAAGGAGAAGACUGCGGGUUCGAGUCCCGUACGGAACG
# Variants of: B1
# Assay: yeast fitness relative to wild type (ratio to wild type); higher = fitter; tRNA-Arg(CCU), competitive growth, 37 C, YPD
# How it was run: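 The tRNA-Arg(CCU) gene variants were made by chemical synthesis with a 3% per-site mutation rate at 69 sites and inserted at the native genomic locus of Saccharomyces cerevisiae. After pooling, the strains were competed in YPD at 37°C for 24 hours in six parallel replicates. Gene amplicons from the start population and each end population were read by 100-nucleotide paired-end sequencing, and Darwinian fitness relative to wild type was taken from genotype frequency changes. Genotypes needed ≥ 100 starting reads, and estimates < 0.5 were set to 0.5.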
row,Variant,yeast fitness
1,GAUCCGUUGGCGUUAUGGUAACGCGUCUGCCUCCUAAGGAGAACACUGCGGGUUCGAGUCCCGUACGGAACG,0.534
2,GAUCCGUUGGCGUACUGGUAACGCGUCUCCCUCCUAAGGAGAAGACUGCGGGUUCGACUCCCGUACGGAACG,≤ 0.5
3,GAUCCGUUGGCGUACUGGUAACGCGUCUCGCUCCUAAGGAGAAGACUGCGGGUUCGAGUCCCGUACCGAACG,≤ 0.5
4,GAUCCGUUGGCGUAAUGGUAACGCGUCUCCCUCCUAGGGAGAAGACUGCGGGUUCGAGUCCCGUACGGAACG,0.659
5,GAUCCGUUGGCGUAAUGGUCACGCGUCUCCCUCCUAAGGAGAAGACUGCGGGUUUGAGUCCCGUACGGAACG,0.582
6,GAUCCGUUGGCGUUAUGGUAACGCGUCUCCCUCCUAAGGAGAAGAUUGCGGGUUCGAGUCCCGUACGGAACG,0.595
7,GAUCCGUUGGCGUAAUGGUAUCGCGUCUCCCUCCUAAGGAGGAGACUGCGGGUUCGAGUCCCGUACGGAACG,≤ 0.5
8,GAUCCGUUGGCGUCAUGGUGACGCGUCUCCCUCCUGAGGAGAAGACUGCGGGUUUGAGUCCCGUACGCAACG,0.595
9,GAUCCGUUGGCGUAAUGGUAACGCGUCUCCCUCCUAAGGUGAAGACUGCGGGUUCGAGUCCCGUCCGGAACG,≤ 0.5
10,GAUCCGUUGGCGUAAUGGUGACGCGUCUACCUCCUAAGGAGAAGUCUGCGGGUUCGAGUCCCGUACGGAACG,0.538
11,GAUCCGUUGGCGUUAUGGUAACGCGUCUCCCUCCUAAGGAGAAGACUGCGGGUUCGAGUCCCGUACGGAACG,0.682
12,GAUCCGUUGGCGUGAUGGUAACGCGUCUCCCUCCUAUGGAGAAGACUGCGGGUACGAGUCCCGUACGGAACG,≤ 0.5
13,GAUCCGUUGGCGUCAUGGUAACGCGUCUCUCUCGUAAGGAGAAGUCUGCGGGUUCGAGUCCCGUACGGAACG,≤ 0.5
14,GAUCCGUUGGCGUAAUGGUUACGCGUCUCCCUCAUAAGGAGAAGACUGCGGGUUCGAGUCUCGUUCGGAACG,≤ 0.5
15,GAUCCGUUGGCGUAAUGGUACCGCGUCUUCCUCCUAAGGAGAAGACUGCGAGUUCGAGUCCCGUACGGAACG,0.574
16,GAUCCGUUGGCGUAAUGGUACCGCGUCUCCGUCCUAAGGAGACGACUGCGGGUUCGAGUCCCGUACGGAACG,≤ 0.5
17,GAUCCGUUGGCGUCAUGGUAACGCGUCUCUCUCGUAAGGAGAAGACUGCGGGUUCGAGUCCCGUACGGAACG,≤ 0.5
18,GAUCCGUUGGCGUUAUGGUAACGUGUCUCCCGCCUAAGGAGAAGACUGCGGGUUCGAGUCCCGUACGGAACG,0.672
19,GAUCCGUUGGCGUAAUGGUAACGCGUCUCCCUCCUCAGGAGAAGACUGCGGGUUCGAGUCCCGUACGGAACG,0.518
20,GAUCCGUUGGCGUAAUGGUAACGCGUCUCCCUCCUUAGGAGAAGACUGCGGGUUCGAGUCCCGUACGGAACG,0.596
21,GAUCCGUUGGCGUAAUGGUAACGCGUCUCCCUCCUCAGGAGAAGCCUGCGGGUUGGAGUCCAGUACGAAACG,≤ 0.5
22,GAUCCGUUGGCGUCAUGGUAACGCGUCUCCCUCCUAAGGAGAAGACUCCGGGUUCGAGUCCCGUACGGAACG,≤ 0.5
23,GAUCCGUUGGCGUAAUGGUGACGCGUCUCCCUCCUAAGGAGAAGACUGCGGGUUCGAGUCCCGUACGGCACG,0.688
24,GAUCCGUUGGCGUAAUGGUAGCGCGUCUCCCUCCUAAGGAGAACACUGCGGGUUCGAGGCUCGUACGGAACG,≤ 0.5
25,GAUCCGUUGGCGUAAUGGUCACGCGUUUCCCUCCUAAGGAGAAGACUGCGGGUUCGACUCCCGUACGGCACG,≤ 0.5

row,Variant,yeast fitness
1,GAUCCGUUGGCGUAUUGGUAACGCGUCUCCCUCAUAAGCCGAAGACUGCGGGUUCCAGUCGGGUACGCAACG,≤ 0.5
2,GAUCCGUUGGCGUAAUGGUGACGCGUCUCCCUCCUAAGGAGAAGACUGCGGGUUCGAGUCCCGUACGGAACG,0.838
3,GAUCCGUUGGCGUAAUGGUCACGCGUCUCCCUCCUAAGGAGAAGACUGCGGGUUCGAGUCCCGUACGGAACG,0.928
4,GAUCCGUUGGCGUAUUGGUAACGCGUUUCACUCCUAAGGACAAGACUGAGGGUUGGAGUCACGUACGGAACG,≤ 0.5
5,GAUCCGUUGGCGUAAUGGUAGCGCGUCUGCCUCCUAAGGAGAAGACUGAGGGUUCGAGUCCCGUACAGAACG,≤ 0.5
6,GAUCCGUUGGCGUAAUGGUAUCGCGUCUCCCUCCUAAGGAGAAGACUGCGGGUACCAGUCCCGUACGGAACG,0.646
7,GAUCCGUUGGCGUAAUGGUAGCGCGUCUCCCUCCUUAGGAGAAGACUGCGGGUUCGAGUCCCGUACGGAACG,0.624
8,GAUCCGUUGGCGUAAUGGUCACGCGUCUCCCUCCUAAGGAGAAGACUCCGGGUUCGAGUCCCGUACCGAACG,≤ 0.5
9,GAUCCGUUGGCGUACUGGUAACGCGUCUCGCUCCUAAGGAGAAGACUGCGGGUUCGAGUCCCGUACGGAACG,≤ 0.5
10,GAUCCGUUGGCGUAAUGGUAGCGCGUCUCCCUCCUAAGGAAAGGACUGCGGGUUCGAGUCCCGUACGGAACG,≤ 0.5
11,GAUCCGUUGGCGUAAUGGUCACGCGUCUCCCUCCUAGGGAGAAGACUGCGGGUUCGAGUCCCGUACGGAACG,0.529
12,GAUCCGUUGGCGUAAUGGUCACGCGUCUCCCUCCUAAGGAGAAGACUGCGGGUUCGAGUCCCGUACGUAACG,1.01
13,GAUCCGUUGGCGUACUGGUAACGCGUCUCCCUCCUAAGGAGAAGACUGCGGGUUCGAGUCCCGUACGGCACG,≤ 0.5
14,GAUCCGUUGGCGUACUGGUAACGCGUCUCCCUCCUAAGGAGAAGACCGCGGGUUCGAGUCCCGUACGGAACG,≤ 0.5
15,GAUCCGUUGGCGUAGUGGUAACGCGUCUUCCUCCUAAGGAAAAGACUGCGGGUUCGAGUCCCGUACGGAACG,≤ 0.5
16,GAUCCGUUGGCGUACUGGUAACGCGUCUCCCUCCUAAGGAGAAGACUGCGGGUUCGAGUCCCGUACGGAACG,0.685
17,GAUCCGUUGGCGUAUUGGUAACGCGUCUCCCUCCUAAGGAGAAGACUGCGGGUUCGAGUCCCGUACGGAACG,0.753
18,GAUCCGUUGGCGUUAUGGUAGCGCGUCUCCCUCCUAAGGAGAAGAGUGCGGGUUCGUGUCCCGUAUGGAACG,0.56
19,GAUCCGUUGGCGUCAUGGUAACGCGUCUCUCUCGUAAGGAGAAGACUGCGAGUUCGAGUCCCGUACGGAACG,≤ 0.5
20,GAUCCGUUGGCGUAAUGGUAACGCGUCUCCCUCCUGAGGAGAAGACUGAGGGUUCGAGUCCCGUACGGAACG,≤ 0.5
21,GAUCCGUUGGCGUAAUGGUAACGCGUCUCCCUCCUACGGAGAAGACUGCGGGUUCGCGUUCCGUACGGAACG,≤ 0.5
22,GAUCCGUUGGCGUAAUGGUAACGCGUCUCCCUCCUAAGGGGAAGACUGCGGGUUCGAGUCCCGUACGGAACG,0.932
23,GAUCCGUUGGCGUAUUCGUAACGCGUCUCCCUCCUAAGGAGAAGACUGCGAGUUCGAGUCCCGUACGGAACG,≤ 0.5
24,GAUCCGUUGGCGUAAUGGUGACGCGUCUCCCUCCUAAGGAGAAGACUGCGGGUUGGAGUCCCGUACGGAACG,0.537
25,GAUCCGUUGGCGUAAUGGUUACGCGUCUCACUCCUUAGGAGAAGACUGCGGGUUCGAGUUCCGUACGGCACG,≤ 0.5

row,Variant,yeast fitness
1,GAUCCGUUGGCGUAAUGGUACCGAGUCUCCCUACUAAGGAGAAGACUCCGGGUUCGAGUCCCGUACGGAACG,≤ 0.5
2,GAUCCGUUGGCGUAAUGGUGACGCGUGUCCCUCCUAAGGAGAAGACUGCGGGUUCGAGUCCCGUACGGAACG,≤ 0.5
3,GAUCCGUUGGCGUAAUGGUACCGCGUCUUCCUCCUAAGGAGAAGACUGCGGCUUCGAGUCCCGUACGGAACG,≤ 0.5
4,GAUCCGUUGGCGUAAUGGUGACGCGUCUCCCUCCUAAGGAGAAGACUGUGGGUUCGAGUCCCGUACGGAACG,0.605
5,GAUCCGUUGGCGUAAUGGUACCGCGUCUCACUCCUAAGGAGAAGACUGAGGGUUCGAGUCCCGUACGGAACG,≤ 0.5
6,GAUCCGUUGGCGUAAUGGUGACGCGUCUCCAUCCUAAGGAGAUGACUGCGGGUUCGAGUCACGUACGGAACG,≤ 0.5
7,GAUCCGUUGGCGUAAUGGUAGCGCGUCUUCCUCCUAAGGUGAAGACUGCGGGUUCGAGUCCCGUACGGUACG,0.59
8,GAUCCGUUGGCGUGAUGGUAAGGCGUCUCGCUCCUAAGGAGAAGACAGCGGGUUCGAGUCCCGUACGGAACG,≤ 0.5
9,GAUCCGUUGGCGUAAUGGUGACGGGUCUCGCUCCUAAGGAGAAGACUGCGGGUUCGAGUCCCGUACGGAACG,≤ 0.5
10,GAUCCGUUGGCGUAGUGGUAACGCGUCUCCGUCCUAAGGUGAAGACUGCGGGUUCGAGUGCCGUACAGAACG,≤ 0.5
11,GAUCCGUUGGCGUAAUGGUCACGCGUCUCCCUCCUAAGGGGAAGACUGCGGGUUCGAGUCCCGUACGGAACG,0.633
12,GAUCCGUUGGCGUAAUGGUAACGCGUCUCCCUCCUAGGGAGAAGACUGCGGGUUUGAGUCCCGUACGGAACG,≤ 0.5
13,GAUCCGUUGGCGUAAUGGUAUCGCGUCUCCCUCCUAAGGAGAAGACUGCAGGUUCGAGUCCCGUACGGAACG,≤ 0.5
14,GAUCCGUUGGCGUAGUGGUAACGCGUCUCCCUCCUAUGGAGAAGACUGGGGGUUCGAGUCCCGUACGGAACG,≤ 0.5
15,GAUCCGUUGGCGUAAUGGUUACGCGUCUCCCUCCUAAGGAGAAGACUGCGGGAUCGAGUACCGUACGGAACG,0.558
16,GAUCCGUUGGCGUAAUGGUAACGCGUCUCCCUCCUAAGGAGCAGACUGCGGGUUCGAGUCCCGUACGGAACG,0.818
17,GAUCCGUUGGCGUAAUGGUAACGCGUCUCCCUCCUAAGGUGAAGACUACGGGUUCGAGUCCCGUACGGAACG,0.681
18,GAUCCGUUGGCGUAAUGGUCACGCGUCUCCCUCCUAAGGAGAAGACUGCGGGUUCGAGUCCCGUACGGCACG,0.78
19,GAUCCGUUGGCGUAAUGGUAGCGCGUCUUCCUCCUAAGGUGAAGACUGCGGGUUCGAGUCCCAUACGGUACG,≤ 0.5
20,GAUCCGUUGGCGUCAUGGUAACGCGUCUCCCUCCUAAGGAGAAGACUGCAGGUUCGAGUCCCCUACGGAACG,≤ 0.5
21,GAUCCGUUGGCGUGAUGGUAACGCCUCUCCCUCCUAAGGAGAAGACCCCGGGUUCGAGUCCCGUACGGAACG,0.573
22,GAUCCGUUGGCGUAAUGGUGACGCGUCUCCCUCAUAAGGAGAAGACUGUGGGUUCGAGUCCCGUACGGAACG,≤ 0.5
23,GAUCCGUUGGCGUAAUGGUAUCGCGUCUCCCUCCUAAGGAGAAGACUGCGGGUUCGAGUCCCGUACGGAACG,0.686
24,GAUCCGUUGGCGUAAUGGUUCCGCGUUUCCCUACUAAGGAGAAGACUGCGGGUUCGAGUCCCGUACGGACCG,0.528
25,GAUCCGUUGGCGUAAUGGUAGCGCGUCUUCCUCCUAAGGUGAAGACUGGGGGUUCGAGUCCCGUACGGAACG,≤ 0.5
